KCNQ1 block = inhibitors of human KCNQ1 potassium channel. AID 2642. CHO-K1 KCNQ1, FluxOR thallium flux fluorescence; active compounds read high. B-score at 10 µM. actives 1.3% (n = 310,000). P51787;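 active = compounds whose thallium flux B-score, printed positive for inhibition, exceeds three library SD while starting fluorescence stays within three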;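 also: channel opened by potassium depolarization with thallium stimulus after 20 min compound exposure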
KCNK3 block = human KCNK3 channel inhibition, primary screen; CHO-KCNK3 thallium flux, FluxOR fluorescence; active compounds read low; B-score at 10 µM; AID 602410; actives 0.84% (n = 340,000);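 active = B-score under library mean minus 4 SD, starting fluorescence ratio at most library mean plus 5 SD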;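 also: more negative B-score means stronger inhibition of thallium flux through KCNK3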
KCNK9 block = human KCNK9 channel inhibition | HEK293 KCNK9, FluxOR thallium flux fluorescence; active compounds read low | Q9NPC2 | B-score at 10 µM | actives 1.2% (n = 310,000) | AID 488922;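 active = ratio B-score over 3 SD below the library mean, with starting fluorescence within 5 SD of its mean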;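 also: negative B-score means less thallium flux so channel inhibition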
hERG rescue = compounds protecting human hERG from proarrhythmic drug block | CHO-hERG, FluxOR thallium flux, dofetilide IC70 present | activation (rescue from dofetilide block), less the hit threshold, % at 10 µM | AID 1511 | Q12809 | actives 0.51% (n = 310,000);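 active = activation above the mean of controls blocked by dofetilide plus 5 SD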;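 also: thallium influx through hERG after potassium depolarization seen as dye fluorescence rise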
KCNQ1 act = potentiators or activators of human KCNQ1 potassium channel; AID 2648; actives 0.35% (n = 310,000); B-score at 10 µM; CHO-K1 KCNQ1, thallium flux FluxOR fluorescence; active compounds read high; P51787;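 active = fluorescence ratio B-score, a plate-corrected score, at least three library SD, with initial intensity B-score within 5 SD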
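Assay system: CHO-K1 cells stably expressing KCNQ1. Medium: assay buffer for compound exposure, DMSO matched across wells. Timing: 37 °C overnight plating, 90-min dark dye load, 20-min compound pretreatment. Signal: kinetic FluxOR fluorescence, 10 s baseline plus 110 s post-stimulus.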
KCNK9 block conf = human KCNK9 inhibitor confirmation; shares compounds with KCNK9 block; HEK293 KCNK9 cells, FluxOR thallium flux fluorescence; inhibition, % at 10 µM; actives 43% (n = 4,900); AID 492992;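 active = thallium signal inhibited by more than 5 SD of the compound-free buffer control wells, on both duplicate plates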;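 also: 0% = assay buffer control wells without compound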
Kir2-1 spec = mouse Kir2.1 off-target activity of KCNK9 modulators; inhibition, % at 10 µM; Kir2.1 cells, FluxOR thallium flux fluorescence; shares compounds with KCNK9 block; actives 4% (n = 4,900);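 active = thallium signal drop more than 5 SD beyond the mean of the no-compound control wells, seen in both duplicate plates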;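 also: signal is fluorescence rise after thallium addition divided by baseline fluorescence; plate controls were assay buffer only for no effect and full block by chlorpromazine control for full effect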
KCNK9 uninduced = second check of KCNK9 modulator effects in non-induced HEK293 cells; AID 492997; inhibition, % at 10 µM; actives 40% (n = 4,900); FluxOR thallium flux; shares compounds with KCNK9 block;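 active = thallium signal drop beyond 5 SD of the untreated control mean, on both duplicate plates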;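 also: plate controls were buffer only IC0 wells for no effect and SID17386958 at its maximal inhibitory level for full effect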
* hit, by the source's call. Most compounds without a hit are left out; they make up all but 3.1% or so of the library.

What do the screens show for `O=c1cc(-c2ccccc2)nc2c(-c3ccccc3)c(C(F)(F)F)[nH]n12`?
KCNQ1 block: inactive; KCNK3 block: inactive; KCNK9 block: inactive; hERG rescue: 54.3*; KCNQ1 act: 13*; KCNK9 block conf: inactive; Kir2-1 spec: inactive; KCNK9 uninduced: inactive

Results for CC1=NCCN1S(=O)(=O)c1c(C(C)C)cc(C(C)C)cc1C(C)C ?
KCNQ1 block: inactive; KCNK3 block: inactive; KCNK9 block: -8.32*; hERG rescue: -9.8; KCNQ1 act: inactive; KCNK9 block conf: inactive; Kir2-1 spec: inactive; KCNK9 uninduced: inactive

Results for CCCC(=O)Nc1ccc(-c2nc3ncccc3o2)cc1 ?
KCNQ1 block: inactive; KCNK3 block: inactive; KCNK9 block: inactive; hERG rescue: -1.9; KCNQ1 act: inactive

What do the screens show for `Cc1cc(Br)ccc1-n1[nH]c(C)c(C=Nc2cccc3nsnc23)c1=O`?
KCNQ1 block: inactive; KCNK3 block: inactive; KCNK9 block: inactive; hERG rescue: -5.9; KCNQ1 act: inactive; KCNK9 block conf: inactive; Kir2-1 spec: inactive; KCNK9 uninduced: inactive

What do the screens show for `O=c1[nH]c2cc3c(cc2cc1C(c1nnnn1C1CCCCC1)N1CCSCC1)OCCO3` (stereo not given)?
KCNK3 block: inactive

Results for Cc1ccc(Cn2c(SCC(=O)N/N=C/c3ccc(C)o3)nc3ccccc32)cc1 ?
KCNQ1 block: inactive; KCNK3 block: inactive; KCNK9 block: -20.8*; hERG rescue: -14.7; KCNQ1 act: inactive; KCNK9 block conf: 55.0%*; Kir2-1 spec: inactive; KCNK9 uninduced: 41.0%*

What do the screens show for `Cc1ccc(CO/N=C\Cc2snc(Sc3ncc(C(F)(F)F)cc3Cl)c2C#N)cc1`?
KCNQ1 block: inactive; KCNK3 block: inactive; KCNK9 block: inactive; hERG rescue: -12.1; KCNQ1 act: inactive; KCNK9 block conf: inactive; Kir2-1 spec: inactive; KCNK9 uninduced: inactive

Results for COc1ccc(N2CCN(CCCNC(=O)C(=O)c3c(C)[nH]c4ccccc34)CC2)cc1 ?
KCNQ1 block: inactive; KCNK3 block: inactive; KCNK9 block: inactive; hERG rescue: -9.4; KCNQ1 act: inactive

How did O=[N+]([O-])c1ccc(N/N=C2\CC3CC=CC23)cc1 (stereo not given) do in these assays?
KCNQ1 block: inactive; KCNK3 block: inactive; KCNK9 block: inactive; hERG rescue: -28.1; KCNQ1 act: inactive

How did CCOC(=O)c1cc2occc2n1Cc1ccc(F)cc1 do in these assays?
KCNQ1 block: inactive; KCNK3 block: inactive; KCNK9 block: -8.28*; hERG rescue: -7.8; KCNQ1 act: inactive; KCNK9 block conf: inactive; Kir2-1 spec: inactive; KCNK9 uninduced: 30.0%*

What do the screens show for `CNC[C@H](CC1CCCCC1)NC[C@H](Cc1ccccc1)NCCC12CC3CC(CC(C3)C1)C2`?
KCNQ1 block: inactive; KCNK3 block: inactive; KCNK9 block: -10.2*; hERG rescue: -2.8; KCNQ1 act: inactive; KCNK9 block conf: 61.5%*; Kir2-1 spec: 79.5%*; KCNK9 uninduced: 26.0%*

What do the screens show for `CC(C)OC(=O)NCCOC(=O)Nc1cccc(Cl)c1`?
KCNQ1 block: inactive; KCNK3 block: inactive; KCNK9 block: inactive; hERG rescue: -1.9; KCNQ1 act: inactive

What do the screens show for `Cn1c(=O)[nH]c2c(c1=O)CCO2`?
KCNK3 block: inactive

What do the screens show for `CCc1ccc(CN(Cc2cccnc2)C(=O)/C=C/c2ccc(OC)cc2)cc1`?
KCNQ1 block: inactive; KCNK3 block: inactive; KCNK9 block: inactive; hERG rescue: -14.2; KCNQ1 act: inactive; KCNK9 block conf: inactive; Kir2-1 spec: inactive; KCNK9 uninduced: inactive

What do the screens show for `O=C(C1=C[C@@H](c2ccc(Br)cc2)C[C@@H](OCc2ccc(CO)cc2)O1)N1CCN(Cc2ccccc2)CC1`?
KCNQ1 block: inactive; KCNK3 block: inactive; KCNK9 block: inactive; hERG rescue: -10.0; KCNQ1 act: inactive

Screens deposited in PubChem by Johns Hopkins Ion Channel Center.
